Assay results as given in ChEMBL document CHEMBL1811864 (Bioorg Med Chem, 2011).
pEC50, pIC50: −log10 of the molar value.

Legend:
[1] = molecular target: T1, Transcriptional activator protein LuxR (Aliivibrio fischeri) (UniProt P12746); test: Antagonist activity at Vibrio fischeri ESI 114 (delta-LuxI) LuxR assessed as inhibition of […]-induced quorum sensing activation at 10 uM after 8 hrs by […] relative to untreated control; format: functional
T1 sequence (whole entry): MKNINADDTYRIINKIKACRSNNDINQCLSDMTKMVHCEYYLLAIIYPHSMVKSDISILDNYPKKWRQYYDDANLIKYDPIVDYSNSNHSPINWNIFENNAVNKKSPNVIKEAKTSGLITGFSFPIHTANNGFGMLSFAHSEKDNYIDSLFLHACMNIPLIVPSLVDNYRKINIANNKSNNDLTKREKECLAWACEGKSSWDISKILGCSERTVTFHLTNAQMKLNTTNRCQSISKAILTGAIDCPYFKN

[2] = test system: Escherichia coli DH5[alpha]; test: Antagonist activity at Escherichia coli DH5alpha (pJN105L + pSC11) LasR assessed as inhibition of OdDHL-induced quorum sensing activation at 10 uM after 8 hrs by beta-galactosidase reporter gene assay relative to untreated control; format: functional
[3] = test system: Escherichia coli DH5[alpha]; test: Agonist activity at Escherichia coli DH5alpha (pJN105L + pSC11) LasR at 10 uM after 8 hrs by beta-galactosidase reporter gene assay relative to OdDHL; format: functional
[4] = molecular target: T1, Transcriptional activator protein LuxR (Aliivibrio fischeri); test: Agonist activity at Vibrio fischeri ESI 114 (delta-LuxI) LuxR at 10 uM after 8 hrs by […] relative to […]; format: functional
In short: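 V. fischeri ESI 114 lacking LuxI synthase but keeping its native lux operon; LuxR activity read as luminescence. Compounds were screened at 10 µM alone, without native AHL. Signal was normalized to the native-ligand positive control.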

Escherichia coli = test: Growth inhibition of Escherichia coli DH5alpha (pJN105L + pSC11) at 10 uM after 4 to 16 hrs; format: organism-based, DH5[alpha]; conditions: in vivo
In short: (§1)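 Bacterial growth was monitored over the reporter gene assay time course (4–16 h) with compounds at 10 µM.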

[5] = molecular target: T2, Transcriptional activator protein LasR (Pseudomonas aeruginosa (strain ATCC 15692 / PAO1 / 1C / PRS 101 / LMG12228)) (UniProt P25084); test: Agonist activity at Pseudomonas aeruginosa PAO1 MW1 (pUM15) LasR at 10 uM after 8 hrs by YFP fluorescence reporter gene assay relative to OdDHL
T2 sequence (whole entry): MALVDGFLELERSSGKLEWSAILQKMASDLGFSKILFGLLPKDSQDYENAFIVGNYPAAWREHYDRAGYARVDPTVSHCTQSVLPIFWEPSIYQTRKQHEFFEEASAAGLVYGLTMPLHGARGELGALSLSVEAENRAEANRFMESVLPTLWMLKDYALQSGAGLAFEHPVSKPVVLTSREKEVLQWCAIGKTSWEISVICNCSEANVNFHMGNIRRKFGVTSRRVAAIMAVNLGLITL

[6] = molecular target: T3, Transcriptional activator protein TraR (Agrobacterium tumefaciens) (UniProt P33905); test: Agonist activity at Agrobacterium tumefaciens WCF (pCF372) TraR at 10 uM after 8 hrs by beta-galactosidase reporter gene assay relative to […]; format: functional
T3 sequence (whole entry): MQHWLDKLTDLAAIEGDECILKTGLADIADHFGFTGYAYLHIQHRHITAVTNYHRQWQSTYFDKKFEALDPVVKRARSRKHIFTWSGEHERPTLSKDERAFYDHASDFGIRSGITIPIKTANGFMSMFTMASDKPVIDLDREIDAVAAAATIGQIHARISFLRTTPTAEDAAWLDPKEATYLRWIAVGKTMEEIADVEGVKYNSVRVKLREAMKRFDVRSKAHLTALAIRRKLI

Pseudomonas aeruginosa = test: Growth inhibition of Pseudomonas aeruginosa PAO1 MW1 (pUM15) at 10 uM after 4 to 16 hrs; format: organism-based; conditions: in vivo; in short: as §1
Aliivibrio fischeri = test: Growth inhibition of Vibrio fischeri ESI 114 (delta-LuxI) at 10 uM after 4 to 16 hrs; format: organism-based; conditions: in vivo; in short: as §1
[7] = test system: Agrobacterium tumefaciens; test: Growth inhibition of Agrobacterium tumefaciens WCF (pCF372) at 10 uM after 4 to 16 hrs; format: organism-based; conditions: in vivo; in short: as §1
[8] = molecular target: T3, Transcriptional activator protein TraR (Agrobacterium tumefaciens); test: Antagonist activity at Agrobacterium tumefaciens WCF (pCF372) TraR assessed as inhibition of […]-induced quorum sensing activation at 10 uM after 8 hrs by beta-galactosidase reporter gene assay relative to untreated control; format: functional
[9] = Antagonist activity at Escherichia coli DH5alpha (pJN105L + pSC11) LasR assessed as inhibition of OdDHL-induced quorum sensing activation after 8 hrs by beta-galactosidase reporter gene assay; format: functional, Escherichia coli DH5[alpha]
[10] = molecular target: T4, Transcriptional activator protein LuxR (Aliivibrio fischeri, UniProt P12746); test: Antagonist activity at Vibrio fischeri ESI 114 (delta-LuxI) LuxR assessed as inhibition of OHHL-induced quorum sensing activation after 8 hrs by […]
T4 sequence (P12746 whole entry): T1 sequence (whole entry)

[11] = Agonist activity at Escherichia coli DH5alpha (pJN105L + pSC11) LasR after 8 hrs by beta-galactosidase reporter gene assay relative to OdDHL; format: functional, Escherichia coli DH5[alpha]
[12] = molecular target: T5, Transcriptional activator protein LasR (Pseudomonas aeruginosa (strain ATCC 15692 / PAO1 / 1C / PRS 101 / LMG12228), UniProt P25084); test: Agonist activity at Pseudomonas aeruginosa PAO1 MW1 (pUM15) LasR after 8 hrs by YFP fluorescence reporter gene assay relative to OdDHL
T5 sequence (P25084 whole entry): T2 sequence (whole entry)

[13] = molecular target: T2, Transcriptional activator protein LasR (Pseudomonas aeruginosa (strain ATCC 15692 / PAO1 / 1C / PRS 101 / LMG12228)); test: Antagonist activity at Pseudomonas aeruginosa PAO1 MW1 (pUM15) LasR assessed as inhibition of OdDHL-induced quorum sensing activation at 10 uM after 8 hrs by […] relative to untreated control; format: functional
In short: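 P. aeruginosa PAO1 MW1 (pUM15) lacks functional LasI and carries a LasR-responsive promoter driving YFP, so fluorescence is the read-out. Compounds were tested at 10 µM. […] Background from wells with no compound or AHL was subtracted. Assays were done in triplicate.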

Row | SMILES | inhibition [1] | inhibition [2] | Activity [3] | Activity [4] | Activity (Escherichia coli) | Activity [5] | Activity [6] | Activity (Pseudomonas aeruginosa) | Activity (Aliivibrio fischeri) | Activity [7] | inhibition [8] | pIC50 [9] | pIC50 [10] | pEC50 [11] | pEC50 [12] | inhibition [13]
1 | CCCC(=O)N[C@H]1CCSC1=O | 42% | 17% | 4% | 0% | Non-toxic | 22% | 0% | Non-toxic | Non-toxic | Non-toxic | – | – | – | – | – | –
2 | O=C(Cc1cccc([N+](=O)[O-])c1)NC1CCSC1=O (racemic) | 30% | -3% | 81% | 26% | Non-toxic | 3% | 0% | Non-toxic | Non-toxic | Non-toxic | 30% | – | – | – | – | –
3 | O=C(Cc1ccccc1)NC1CCSC1=O (racemic) | 30% | 61% | 3% | 0% | Non-toxic | 17% | 0% | Non-toxic | Non-toxic | Non-toxic | 13% | – | – | – | – | –
4 | CCCCCC(=O)N[C@H]1CCSC1=O | 93% | 59% | 1% | 0% | Non-toxic | 20% | 0% | Non-toxic | Non-toxic | Non-toxic | – | 5.96 | 6.08 | – | – | –
5 | O=C(Cc1ccc(-c2ccccc2)cc1)NC1CCSC1=O (racemic) | 85% | 45% | – | 0% | Non-toxic | 1% | 11% | Non-toxic | Non-toxic | Non-toxic | 26% | – | – | – | – | –
6 | O=C(CCc1cc2ccccc2[nH]1)NC1CCSC1=O (racemic) | 75% | 54% | 72% | 0% | Non-toxic | 3% | 6% | Non-toxic | Non-toxic | Non-toxic | – | – | – | – | – | –
7 | COc1ccc(CC(=O)NC2CCSC2=O)cc1 (racemic) | 59% | 48% | 0% | 0% | Non-toxic | 4% | – | Non-toxic | Non-toxic | Non-toxic | – | – | – | – | – | –
8 | CCCCCCCCCCCC(=O)N[C@H]1CCSC1=O | 57% | – | 94% | 0% | Non-toxic | 42% | 0% | Non-toxic | Non-toxic | Non-toxic | 6% | – | – | 5.72 | 4.68 | –
9 | O=C(Cc1ccc(-c2ccccc2)cc1)N[C@H]1CCSC1=O | 98% | 56% | 9% | 0% | Non-toxic | 3% | 0% | Non-toxic | Non-toxic | Non-toxic | 9% | 5.54 | 6.46 | – | – | –
10 | O=C(Cc1ccc(Br)cc1)NC1CCSC1=O (racemic) | 91% | 68% | 8% | 0% | Non-toxic | 5% | 1% | Non-toxic | Non-toxic | Non-toxic | 25% | – | – | – | – | –
11 | CCCCCCCC(=O)N[C@H]1CCSC1=O | 80% | 64% | 85% | 0% | Non-toxic | 0% | 0% | Non-toxic | Non-toxic | Non-toxic | 99% | 6.85 | 6.89 | – | – | -7%
12 | COc1ccc(CC(=O)N[C@H]2CCSC2=O)cc1 | 70% | 51% | 1% | 1% | Non-toxic | 7% | 0% | Non-toxic | Non-toxic | Non-toxic | – | 5.14 | – | – | – | –
13 | O=C(CCc1cc2ccccc2[nH]1)N[C@H]1CCSC1=O | 68% | 16% | 4% | 0% | Non-toxic | 10% | 0% | Non-toxic | Non-toxic | Non-toxic | – | – | – | 5.74 | – | -7%
14 | CCCCCCCCCC(=O)CC(=O)NC1CCSC1=O (racemic) | 91% | – | 102% | 0% | Non-toxic | 127% | 1% | Non-toxic | Non-toxic | Non-toxic | 51% | – | – | – | – | –
15 | O=C(Cc1ccccc1)N[C@H]1CCSC1=O | 34% | 65% | 2% | 0% | Non-toxic | 2% | 3% | Non-toxic | Non-toxic | Non-toxic | – | 5.60 | – | – | – | –
16 | O=C(Cc1ccc(Br)cc1)N[C@H]1CCSC1=O | 97% | 80% | 2% | 0% | Non-toxic | 8% | 0% | Non-toxic | Non-toxic | Non-toxic | – | 6.40 | 6.11 | – | – | –
